# Experimental data taken from ChEMBL document CHEMBL2401619, “Novel small molecule inhibitors targeting the "switch region" of bacterial RNAP: structure-based optimization of a virtual screening hit” (Eur J Med Chem, 2013).
# Key:
# Escherichia coli [1] = test: Antibacterial activity against Escherichia coli expressing ToLC mutant assessed as growth inhibiiton after 18 hrs; format: functional
# Outline: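 E. coli TolC (efflux-defective) in LB, start OD600 0.03, compounds predissolved in DMSO (max 1% final); serial dilutions, final 0.02–100 µg/mL, each concentration in duplicate. OD read at compound addition and after 18 h at 37 °C, 50 rpm. MIC = lowest concentration with no detectable growth; mean of two independent runs (three if MIC < 10 µg/mL).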
# [2] = Inhibition of Escherichia coli RNAP assessed as incorporation of [5,6-3H]UTP preincubated for 10 mins followed by DNA template and ATP, CTP, GTP, UTP, [5,6-3H]UTP addition measured after 10 mins by scintillation counting analysis
# Outline: (§1)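 Purchased E. coli RNAP holoenzyme (1 unit, 0.5 µg) with 40 mM Tris-HCl pH 7.5, 150 mM KCl, 10 mM MgCl2, 10 mM DTT, 0.1% CHAPS, RNase inhibitor and compound in 2% DMSO final, preincubated 10 min at 25 °C. Reaction started with religated pcDNA3.1 template (3500 ng), 400 µM ATP/CTP/GTP, 100 µM UTP and 60 nCi [3H]-UTP, then run 10 min at 37 °C. TCA-precipitated RNA counted by scintillation and compared with DMSO controls.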
# Staphylococcus aureus = test: Antibacterial activity against Staphylococcus aureus subsp. aureus Newman assessed as growth inhibiiton after 18 hrs; format: functional
# Outline: (§2)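 Broth dilution in LB, start OD600 0.03, compounds predissolved in DMSO (max 1% final), serial dilutions 0.02–100 µg/mL tested in duplicate. Incubation 18 h, 37 °C, 50 rpm (200 rpm for PAO1). OD read at start and after incubation. MIC is the lowest concentration with no detectable growth. Values are means of two independent runs, three if MIC <10 µg/mL.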
# [3] = Antibacterial activity against Bacillus subtilis subsp. subtilis assessed as growth inhibiiton after 18 hrs; format: functional; outline: as §2
# Pseudomonas aeruginosa = test: Antibacterial activity against Pseudomonas aeruginosa PAO1 assessed as growth inhibiiton after 18 hrs; format: functional; conditions: PAO1, 18 h; outline: as §2
# Escherichia coli [4] = test: Antibacterial activity against Escherichia coli K-12 assessed as growth inhibiiton after 18 hrs; format: functional; conditions: K-12, 18 h; outline: as §2
# Escherichia coli [5] = test: Reduction of resistance frequencies in Escherichia coli expressing ToLC mutant at 2 x MIC after 16 hrs relative to rifampicin, myxopyronin; format: functional
# Outline: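 E. coli TolC cell count per mL set by plating dilutions on LB agar and counting colonies. […] Resistance frequency derived from the threshold inoculum at which growth (resistance) appeared.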
# Escherichia coli [6] = test: Inhibition of RNAP in Escherichia coli expressing ToLC mutant assessed as reduction of RNA level at 100 uM after 40 mins by whole cell assay in presence of [3H]-uridine relative to control
# Outline: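 E. coli TolC grown in LB. 3H-uridine (1 µCi/mL) added in log phase, 3 min before compound (100 µM, 0.5% DMSO). 300 µL culture harvested 40 min later and precipitated with 2 volumes of 10% TCA for 45 min at 4 °C. Precipitate collected on glass-fibre filters and radioactivity counted.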
# Escherichia coli [7] = test: Inhibition of Escherichia coli RNAP assessed as incorporation of [5,6-3H]UTP at 25 uM preincubated for 10 mins followed by DNA template and ATP, CTP, GTP, UTP, [5,6-3H]UTP addition measured after 10 mins by scintillation counting analysis relative to control; outline: as §1
# Escherichia coli [8] = test: Inhibition of Escherichia coli RNAP assessed as incorporation of [5,6-3H]UTP at 50 uM preincubated for 10 mins followed by DNA template and ATP, CTP, GTP, UTP, [5,6-3H]UTP addition measured after 10 mins by scintillation counting analysis relative to control; outline: as §1
# Escherichia coli [9] = test: Inhibition of Escherichia coli RNAP assessed as incorporation of [5,6-3H]UTP at 100 uM preincubated for 10 mins followed by DNA template and ATP, CTP, GTP, UTP, [5,6-3H]UTP addition measured after 10 mins by scintillation counting analysis relative to control; outline: as §1
SMILES,MIC (Escherichia coli [1]),IC50 [2],pIC50 [2],MIC (Staphylococcus aureus),MIC [3],MIC (Pseudomonas aeruginosa),MIC (Escherichia coli [4]),also measured
CCN(Cc1ccccc1)C(=O)Nc1cc(-c2cc(Cl)ccc2Cl)sc1C(=O)O,9 µg/mL,35 µM,4.46,,,,,
CCCCN(Cc1ccccc1)C(=O)Nc1cc(-c2ccc(Cl)c(Cl)c2)sc1C(=O)O,> 50 µg/mL,9 µM,,> 50 µg/mL,> 50 µg/mL,> 50 µg/mL,> 50 µg/mL,
CCN(Cc1ccccc1)C(=O)Nc1cc(-c2ccc(C)cc2)sc1C(=O)O,21 µg/mL,137 µM,3.86,,,,,
CCN(Cc1ccccc1)C(=O)Nc1cc(-c2ccc(OC)cc2)sc1C(=O)O,15 µg/mL,240 µM,3.62,,,,,
CCN(Cc1ccccc1)C(=O)Nc1cc(-c2ccc(C#N)cc2)sc1C(=O)O,25 µg/mL,133 µM,3.88,,,,,
CCN(Cc1ccccc1)C(=O)Nc1cc(-c2ccc(Cl)cc2)sc1C(=O)O,11 µg/mL,75 µM,4.12,,,,,
CCN(Cc1ccccc1)C(=O)Nc1cc(-c2ccc(Cl)cc2Cl)sc1C(=O)O,8 µg/mL,32 µM,4.49,12 µg/mL,10 µg/mL,> 50 µg/mL,> 50 µg/mL,
CCN(Cc1ccccc1)C(=O)Nc1cc(-c2ccc(C(F)(F)F)cc2)sc1C(=O)O,21 µg/mL,51 µM,4.29,,,,,
CCCCNC(=O)Nc1cc(-c2ccc(Cl)c(Cl)c2)sc1C(=O)O,13 µg/mL,91 µM,,,,,,
CCCCN(C(=O)Nc1cc(-c2ccc(Cl)c(Cl)c2)sc1C(=O)O)c1ccccc1,> 25 µg/mL,14 µM,,,,,,
CCCCCNC(=O)Nc1cc(-c2ccc(Cl)c(Cl)c2)sc1C(=O)O,10 µg/mL,35 µM,,> 25 µg/mL,8 µg/mL,> 25 µg/mL,> 25 µg/mL,
CCN(Cc1ccccc1)C(=O)Nc1cc(-c2cccc(Cl)c2)sc1C(=O)O,9 µg/mL,72 µM,4.14,21 µg/mL,12 µg/mL,> 100 µg/mL,> 100 µg/mL,fold change (FC) (Escherichia coli [5]): >500
CCN(Cc1ccccc1)C(=O)Nc1cc(-c2ccc(Cl)c(Cl)c2)sc1C(=O)O,10 µg/mL,22 µM,4.66,8 µg/mL,11 µg/mL,> 25 µg/mL,> 25 µg/mL,inhibition (Escherichia coli [6]): 60%
CO[C@H]1/C=C/O[C@@]2(C)Oc3c(C)c(O)c4c(O)c(c(/C=N/N5CCN(C)CC5)c(O)c4c3C2=O)NC(=O)/C(C)=C\C=C\[C@H](C)[C@H](O)[C@@H](C)[C@@H](O)[C@@H](C)[C@H](OC(C)=O)[C@@H]1C [RIFAMPIN],5 µg/mL,0.03 µM,,0.02 µg/mL,4.8 µg/mL,13 µg/mL,7 µg/mL,
O=C(Nc1ccccc1)Nc1sc2c(c1C(=O)O)CCCCCC2,> 25 µg/mL,,,,,,,inhibition (Escherichia coli [7]): 3%
CCCCCCNC(=O)Nc1cc(-c2ccc(Cl)c(Cl)c2)sc1C(=O)O,> 25 µg/mL,19 µM,,,,,,
CCOC(=O)c1c(NC(=O)Nc2ccccc2)sc2c1CCCCCC2 [UREIDOTHIOPHENE],,,,,,,,inhibition (Escherichia coli [8]): 2%
CCCN(CCc1ccccc1)C(=O)Nc1cc(-c2ccc(Cl)c(Cl)c2)sc1C(=O)O,> 25 µg/mL,12 µM,,,,,,
CN(C(=O)Nc1cc(-c2ccc(Cl)c(Cl)c2)sc1C(=O)O)c1ccccc1,9 µg/mL,45 µM,,,,,,
CCN(Cc1ccccc1)C(=O)Nc1cc(-c2cc(Cl)cc(Cl)c2)sc1C(=O)O,,25 µM,4.6,,,,,

SMILES,MIC (Escherichia coli [1]),IC50 [2],pIC50 [2],MIC (Staphylococcus aureus),MIC [3],MIC (Pseudomonas aeruginosa),MIC (Escherichia coli [4]),also measured
O=C(NCCc1ccccc1)Nc1cc(-c2ccc(Cl)c(Cl)c2)sc1C(=O)O,8 µg/mL,26 µM,,6 µg/mL,7 µg/mL,> 25 µg/mL,> 25 µg/mL,
CCN(Cc1ccccc1)C(=O)Nc1cc(-c2ccc(Cl)c(C(F)(F)F)c2)sc1C(=O)O,12 µg/mL,21 µM,4.68,5 µg/mL,20 µg/mL,> 50 µg/mL,> 50 µg/mL,
CCCCN(CCc1ccccc1)C(=O)Nc1cc(-c2ccc(Cl)c(Cl)c2)sc1C(=O)O,> 25 µg/mL,7 µM,,,,,,
O=C(NCc1ccccc1)Nc1cc(-c2ccc(Cl)c(Cl)c2)sc1C(=O)O,10 µg/mL,45 µM,,,,,,
NC(=O)Nc1cc(-c2ccc(Cl)c(Cl)c2)sc1C(=O)O,> 25 µg/mL,,,,,,,inhibition (Escherichia coli [9]): 26%
CCN(Cc1ccccc1)C(=O)Nc1cc(-c2ccccc2)sc1C(=O)O,17 µg/mL,292 µM,3.52,,,,,
CC(C)NC(=O)Nc1cc(-c2ccc(Cl)c(Cl)c2)sc1C(=O)O,15 µg/mL,,,,,,,inhibition (Escherichia coli [9]): 26%
CN(Cc1ccccc1)C(=O)Nc1cc(-c2ccc(Cl)c(Cl)c2)sc1C(=O)O,5 µg/mL,,,,,,,inhibition (Escherichia coli [9]): 12%
CCN(Cc1ccccc1)C(=O)Nc1cc(-c2ccc([N+](=O)[O-])cc2)sc1C(=O)O,23 µg/mL,73 µM,4.14,,,,,
CCN(Cc1ccccc1)C(=O)Nc1cc(-c2ccc(Cl)c(CCCCNC(=O)OC)c2)sc1C(=O)O,25 µg/mL,20 µM,,,,,,
O=C(Nc1ccccc1)Nc1cc(-c2ccc(Cl)c(Cl)c2)sc1C(=O)O,12 µg/mL,25 µM,,6 µg/mL,12 µg/mL,> 50 µg/mL,> 50 µg/mL,
CCN(Cc1ccccc1)C(=O)Nc1cc(-c2cccc([N+](=O)[O-])c2)sc1C(=O)O,22 µg/mL,80 µM,4.1,,,,,
CCCN(Cc1ccccc1)C(=O)Nc1cc(-c2ccc(Cl)c(Cl)c2)sc1C(=O)O,> 25 µg/mL,14 µM,,,,,,
CCN(Cc1ccccc1)C(=O)Nc1cc(-c2ccc(OC(F)(F)F)cc2)sc1C(=O)O,21 µg/mL,45 µM,4.35,9 µg/mL,20 µg/mL,> 100 µg/mL,> 100 µg/mL,
O=C(O)c1sc(-c2ccc(Cl)c(Cl)c2)cc1NC(=O)N(Cc1ccccc1)Cc1ccccc1,> 25 µg/mL,6 µM,,3 µg/mL,> 25 µg/mL,> 25 µg/mL,> 25 µg/mL,
CCN(Cc1ccccc1)C(=O)Nc1cc(-c2cccc(C(F)(F)F)c2)sc1C(=O)O,38 µg/mL,53 µM,4.28,,,,,
CCN(C(=O)Nc1cc(-c2ccc(Cl)c(Cl)c2)sc1C(=O)O)c1ccccc1,16 µg/mL,36 µM,,,,,,
CC(C)(C)OC(=O)c1c(NC(=O)Nc2ccccc2)sc2c1CCCCCC2,33 µg/mL,,,,,,,inhibition (Escherichia coli [9]): 4%
CCN(Cc1ccccc1)C(=O)Nc1cc(-c2ccc(Cl)cc2)sc1C(=O)OC,> 25 µg/mL,,,,,,,inhibition (Escherichia coli [7]): 2%
CCCC/C(C)=C/C=C(\C)C(=O)c1c(O)cc([C@H](C)CC/C=C/NC(=O)OC)oc1=O [MYXOPYRONIN B],0.8 µg/mL,0.35 µM,,0.5 µg/mL,0.9 µg/mL,> 25 µg/mL,> 25 µg/mL,
